pKi: −log10 of the molar value. Blank lines part the entries; values can stand above or below the compound they belong to.
What was measured:
Mus musculus [1] = experiment: Effect on compound induced hypothermia in Swiss Albino mouse at 2.5 mg/kg, ip in presence of 0.1 mg/kg WAY 100635 after 60 mins relative to control; type: functional
In short: (§1)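 Male Albino Swiss mice; WAY 100635 0.1 mg/kg sc (in distilled water) 15 min before ip compound (1% Tween 80); rectal temperature at 30 and 60 min after compound; Δt from basal; n = 8/group; mean ± SEM.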

Mus musculus [2] = experiment: Anxiolytic activity in Swiss Albino mouse assessed as number of punished crossings for 60 secs at 2.5 mg/kg, ip administered 30 mins before the test in four-plate test; type: functional; details: route intraperitoneal
In short: (§2)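 Male Albino Swiss mice (24-28 g), ip in 1% Tween 80 (10 mL/kg) 30 min before test; box with four metal floor plates, 120 V for 0.5 s on each plate-to-plate crossing after 15 s free exploration, 3 s shock-free if running continues; punished crossings counted over 60 s; n = 9-10/group; mean ± SEM.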

Mus musculus [3] = experiment: Anxiolytic activity in Swiss Albino mouse assessed as number of punished crossings for 60 secs at 5 mg/kg, ip administered 30 mins before the test in four-plate test; type: functional; details: route intraperitoneal; in short: as §2
Mus musculus [4] = experiment: Anxiolytic activity in Swiss Albino mouse assessed as number of punished crossings for 60 secs at 10 mg/kg, ip administered 30 mins before the test in four-plate test; type: functional; details: route intraperitoneal; in short: as §2
[5] = molecular target: T1, 5-hydroxytryptamine receptor 1A (Rattus norvegicus, UniProt P19327); experiment: Displacement of [3H]8-OH-DPAT from rat brain 5HT1A receptor
T1 sequence (P19327 whole entry): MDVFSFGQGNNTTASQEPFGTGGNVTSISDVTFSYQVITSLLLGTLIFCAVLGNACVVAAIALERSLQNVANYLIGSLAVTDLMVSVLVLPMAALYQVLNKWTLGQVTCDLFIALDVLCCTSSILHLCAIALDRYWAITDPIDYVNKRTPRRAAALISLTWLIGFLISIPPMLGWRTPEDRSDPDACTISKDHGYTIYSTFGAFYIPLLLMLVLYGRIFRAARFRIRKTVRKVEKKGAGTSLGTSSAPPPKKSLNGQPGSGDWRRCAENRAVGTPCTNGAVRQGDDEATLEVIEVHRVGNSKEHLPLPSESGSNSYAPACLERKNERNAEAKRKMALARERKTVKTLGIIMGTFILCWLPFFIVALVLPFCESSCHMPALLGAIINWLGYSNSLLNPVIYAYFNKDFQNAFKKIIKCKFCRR
In short: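 Rat hippocampal membranes; 1 nM [3H]-8-OH-DPAT; nonspecific binding with 10 μM 5-HT; 8–10 competitor concentrations in triplicate, ≥3 experiments; GF/B filtration, ice-cold buffer washes, scintillation counting; Ki by nonlinear regression with Cheng–Prusoff.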

[6] = molecular target: 5-hydroxytryptamine receptor 2A (Rattus norvegicus, UniProt P14842); experiment: Displacement of [3H]ketanserin from rat brain 5HT2A receptor
5-hydroxytryptamine receptor 2A, sequence (P14842 whole entry): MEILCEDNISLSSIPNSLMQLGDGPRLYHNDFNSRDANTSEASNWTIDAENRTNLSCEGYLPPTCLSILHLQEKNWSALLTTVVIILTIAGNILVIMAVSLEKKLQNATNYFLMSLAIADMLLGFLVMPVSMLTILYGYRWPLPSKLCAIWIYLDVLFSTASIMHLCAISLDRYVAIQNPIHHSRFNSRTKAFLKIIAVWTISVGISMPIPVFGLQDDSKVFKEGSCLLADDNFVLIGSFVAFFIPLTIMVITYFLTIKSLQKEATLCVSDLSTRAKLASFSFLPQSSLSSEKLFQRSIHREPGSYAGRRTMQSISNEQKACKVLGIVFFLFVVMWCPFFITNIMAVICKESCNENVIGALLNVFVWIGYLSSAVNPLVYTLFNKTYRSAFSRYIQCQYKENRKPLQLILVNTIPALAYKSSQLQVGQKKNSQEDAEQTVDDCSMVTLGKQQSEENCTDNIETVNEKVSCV
In short: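 Rat brain membranes; 0.6 nM [3H]-ketanserin; nonspecific binding with 1 μM methysergide; 8–10 competitor concentrations in triplicate, ≥3 experiments; GF/B filtration, scintillation counting; Ki via Cheng–Prusoff.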

[7] = molecular target: 5-hydroxytryptamine receptor 7 (Rattus norvegicus, UniProt P32305); experiment: Displacement of [3H]5CT from 5HT7 receptor in Wistar rat hyphalamic membrane; type: cell membranes
5-hydroxytryptamine receptor 7, sequence (P32305 whole entry): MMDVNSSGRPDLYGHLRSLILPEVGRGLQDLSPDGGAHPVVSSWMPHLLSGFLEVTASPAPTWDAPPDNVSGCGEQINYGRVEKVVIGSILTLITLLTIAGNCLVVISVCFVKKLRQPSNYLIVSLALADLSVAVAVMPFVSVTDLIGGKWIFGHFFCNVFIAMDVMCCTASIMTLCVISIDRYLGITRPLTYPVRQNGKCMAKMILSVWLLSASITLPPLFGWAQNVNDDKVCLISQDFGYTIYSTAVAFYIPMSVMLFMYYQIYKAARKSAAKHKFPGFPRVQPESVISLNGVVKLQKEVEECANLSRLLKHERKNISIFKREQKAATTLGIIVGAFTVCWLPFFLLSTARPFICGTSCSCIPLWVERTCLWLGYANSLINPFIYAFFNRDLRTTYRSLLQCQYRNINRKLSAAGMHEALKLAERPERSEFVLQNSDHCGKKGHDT

Mus musculus [8] = experiment: Decrease in body temperature in Swiss Albino mouse at 2.5 mg/kg, ip administered 30 mins before the test measured after 30 mins relative to control; type: functional; details: route intraperitoneal
In short: (§3)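 Male Albino Swiss mice (24-28 g) given compound ip in 1% aqueous Tween 80 (10 mL/kg); rectal temperature read at 30, 60, 90 and 120 min post-dose; Δt versus basal temperature taken at start (initial ~36.0 °C); n = 8/group; mean ± SEM.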

Mus musculus [9] = experiment: Decrease in body temperature in Swiss Albino mouse at 2.5 mg/kg, ip administered 30 mins before the test measured after 60 mins relative to control; type: functional; details: route intraperitoneal; in short: as §3
Mus musculus [10] = experiment: Decrease in body temperature in Swiss Albino mouse at 2.5 mg/kg, ip administered 30 mins before the test measured after 90 mins relative to control; type: functional; details: route intraperitoneal; in short: as §3
Mus musculus [11] = experiment: Decrease in body temperature in Swiss Albino mouse at 2.5 mg/kg, ip administered 30 mins before the test measured after 120 mins relative to control; type: functional; details: route intraperitoneal; in short: as §3
Mus musculus [12] = experiment: Decrease in body temperature in Swiss Albino mouse at 5 mg/kg, ip administered 30 mins before the test measured after 30 mins relative to control; type: functional; details: route intraperitoneal; in short: as §3
Mus musculus [13] = experiment: Decrease in body temperature in Swiss Albino mouse at 5 mg/kg, ip administered 30 mins before the test measured after 60 mins relative to control; type: functional; details: route intraperitoneal; in short: as §3
Mus musculus [14] = experiment: Decrease in body temperature in Swiss Albino mouse at 5 mg/kg, ip administered 30 mins before the test measured after 90 mins relative to control; type: functional; details: route intraperitoneal; in short: as §3
Mus musculus [15] = experiment: Decrease in body temperature in Swiss Albino mouse at 5 mg/kg, ip administered 30 mins before the test measured after 120 mins relative to control; type: functional; details: route intraperitoneal; in short: as §3
Mus musculus [16] = experiment: Effect on compound induced hypothermia in Swiss Albino mouse at 2.5 mg/kg, ip in presence of 0.1 mg/kg WAY 100635 after 30 mins relative to control; type: functional; in short: as §1
Mus musculus [17] = experiment: Antidepressant activity in Swiss Albino mouse assessed as immobility time during final 4 mins of 6 mins session at 2.5 mg/kg, ip administered 30 mins before the test in forced-swimming test; type: functional; details: route intraperitoneal
In short: (§4)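 Male Albino Swiss mice (24-28 g), ip in 1% aqueous Tween 80 suspension (10 mL/kg), 30 min pretest; single glass cylinder (25 cm high, 10 cm diameter), 6 cm water at 23–25 °C for 6 min; immobility (floating, minimal head-keeping movements) timed over final 4 min; n = 9-10/group; mean ± SEM.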

Mus musculus [18] = experiment: Antidepressant activity in Swiss Albino mouse assessed as immobility time during final 4 mins of 6 mins session at 5 mg/kg, ip administered 30 mins before the test in forced-swimming test; type: functional; details: route intraperitoneal; in short: as §4
Mus musculus [19] = experiment: Antidepressant activity in Swiss Albino mouse assessed as immobility time during final 4 mins of 6 mins session at 10 mg/kg, ip administered 30 mins before the test in forced-swimming test; type: functional; details: route intraperitoneal; in short: as §4
Mus musculus [20] = experiment: Antidepressant activity in Swiss Albino mouse assessed as immobility time during final 4 mins of 6 mins session at 20 mg/kg, ip administered 30 mins before the test in forced-swimming test; type: functional; details: route intraperitoneal; in short: as §4
Mus musculus [21] = experiment: Locomotor activity in Swiss Albino mouse assessed as number of crossings in 6 mins at 5 mg/kg, ip administered 30 mins before the test; type: functional; details: route intraperitoneal
In short: (§5)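 Male Albino Swiss mice dosed ip 30 min before test (compound in 1% Tween 80; imipramine in distilled water); individual cages with IR beam sensors, consecutive beam breaks scored as ambulatory counts during first 6 min and over a 30-min session; n = 10/group; mean ± SEM.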

Mus musculus [22] = experiment: Locomotor activity in Swiss Albino mouse assessed as number of crossings in 6 mins at 10 mg/kg, ip administered 30 mins before the test; type: functional; details: route intraperitoneal; in short: as §5
Mus musculus [23] = experiment: Locomotor activity in Swiss Albino mouse assessed as number of crossings in 6 mins at 20 mg/kg, ip administered 30 mins before the test; type: functional; details: route intraperitoneal; in short: as §5
Mus musculus [24] = experiment: Locomotor activity in Swiss Albino mouse assessed as number of crossings in 30 mins at 5 mg/kg, ip administered 30 mins before the test; type: functional; details: route intraperitoneal; in short: as §5
Mus musculus [25] = experiment: Locomotor activity in Swiss Albino mouse assessed as number of crossings in 30 mins at 10 mg/kg, ip administered 30 mins before the test; type: functional; details: route intraperitoneal; in short: as §5
Mus musculus [26] = experiment: Locomotor activity in Swiss Albino mouse assessed as number of crossings in 30 mins at 20 mg/kg, ip administered 30 mins before the test; type: functional; details: route intraperitoneal; in short: as §5
Mus musculus [27] = experiment: Effect on compound induced hypothermia in Swiss Albino mouse at 10 mg/kg, ip in presence of 0.1 mg/kg WAY 100635 after 60 mins relative to control; type: functional; in short: as §1
Mus musculus [28] = experiment: Effect on body temperature in Swiss Albino mouse assessed as decrease at 10 mg/kg, ip after 30 mins relative to initial temperature; type: functional; details: route intraperitoneal; in short: as §3
Mus musculus [29] = experiment: Effect on body temperature in Swiss Albino mouse assessed as decrease at 10 mg/kg, ip after 60 mins relative to initial temperature; type: functional; details: route intraperitoneal; in short: as §3
Mus musculus [30] = experiment: Effect on body temperature in Swiss Albino mouse assessed as decrease at 10 mg/kg, ip after 90 mins relative to initial temperature; type: functional; details: route intraperitoneal; in short: as §3
Mus musculus [31] = experiment: Effect on body temperature in Swiss Albino mouse assessed as decrease at 10 mg/kg, ip after 120 mins relative to initial temperature; type: functional; details: route intraperitoneal; in short: as §3
Mus musculus [32] = experiment: Effect on compound induced hypothermia in Swiss Albino mouse at 10 mg/kg, ip in presence of 0.1 mg/kg WAY 100635 after 30 mins relative to control; type: functional; in short: as §1

pKi [5]: 7.96
pKi [6]: 6.60
pKi [7]: 7.27
Compound: CCOc1nc2c(c(=O)n(C)c(=O)n2C)n1CCCCN1CCN(c2ccccc2OC)CC1.Cl
Activity (Mus musculus [1]): -0.3 °C
Activity (Mus musculus [2]): 4.1
Activity (Mus musculus [3]): 5.8
Activity (Mus musculus [4]): 3.8
Activity (Mus musculus [8]): -1.5 °C
Activity (Mus musculus [9]): -1 °C
Activity (Mus musculus [10]): -0.9 °C
Activity (Mus musculus [11]): -0.7 °C
Activity (Mus musculus [12]): -2.5 °C
Activity (Mus musculus [13]): -1.9 °C
Activity (Mus musculus [14]): -1.5 °C
Activity (Mus musculus [15]): -1.3 °C
Activity (Mus musculus [16]): -0.5 °C
Activity (Mus musculus [17]): 154.4 s
Activity (Mus musculus [18]): 126.9 s
Activity (Mus musculus [19]): 122.6 s
Activity (Mus musculus [20]): 178.2 s
Activity (Mus musculus [21]): 125.5
Activity (Mus musculus [22]): 56.2
Activity (Mus musculus [23]): 11.1
Activity (Mus musculus [24]): 325
Activity (Mus musculus [25]): 193.4
Activity (Mus musculus [26]): 19.5

pKi [5]: 7.82
pKi [6]: 7.55
pKi [7]: 6.90
Compound: CCCOc1nc2c(c(=O)n(C)c(=O)n2C)n1CCCCN1CCN(c2cccc(Cl)c2)CC1
Activity (Mus musculus [27]): -0.9 °C
Activity (Mus musculus [12]): -0.7 °C
Activity (Mus musculus [13]): -0.6 °C
Activity (Mus musculus [14]): -0.6 °C
Activity (Mus musculus [15]): -0.2 °C
Activity (Mus musculus [28]): -1.7 °C
Activity (Mus musculus [29]): -1.1 °C
Activity (Mus musculus [30]): -1.1 °C
Activity (Mus musculus [31]): -1.1 °C
Activity (Mus musculus [32]): -1.4 °C
